Results collected from several papers.
Protocols differ between the studies behind these lines.
CDK16 with cyclin Y: Cyclin-dependent kinase 16, with cyclin Y (CDK16, Homo sapiens, UniProt Q00536)
CDK16: Cyclin-dependent kinase 16 (CDK16, Homo sapiens, UniProt Q00536)

Compound	target	effect on	action	method	concentration	quantity	result
O=C(CSc1nc2nccnc2c(=O)n1CCc1ccccc1)Nc1nccs1	CDK16 with cyclin Y	enzyme activity	inhibitor	–	10 µM	inhibition	-7%
Cn1c2c(Cl)c(Cl)ccc2c2cn[nH]c(=O)c21	CDK16	thermal stability	–	DSF	10 µM	ΔTm	0.8 °C
c1ccc(CNc2nc(N3CCOc4ccccc43)nc3c2CCCC3)cc1	CDK16	target engagement in cells	inhibitor	chemoproteomics	20 mM	inhibition	2.9%
CCS(=O)(=O)c1cc2cc(C[C@](O)(CC(C)(C)c3ccc(F)cc3C(N)=O)C(F)(F)F)[nH]c2cn1	CDK16	cell-free assay	–	competition with immobilised ligand	1 µM	remaining binding	100%
Cc1ccc(C(=O)NCc2ccsc2)cc1C#Cc1cn(C(C)C)c2ncnc(N)c12	CDK16 with cyclin Y	enzyme activity	inhibitor	–	1 µM	activity vs control	101%
Cn1c2c(c3ccccc31)C(C#N)C(C)(C)NC2=O (stereo not drawn)	CDK16	thermal stability	–	DSF	10 µM	ΔTm	0.2 °C
CC(C)(C)c1nc(-c2cccc(NS(=O)(=O)c3c(F)cccc3F)c2F)c(-c2ccnc(N)n2)s1	CDK16 with cyclin Y	enzyme activity	inhibitor	radiometric	1 µM	remaining activity	53%
Cn1c2c(c3ccc(Cl)c(Cl)c31)C(C#N)C(C)(C)NC2=O (stereo not drawn)	CDK16	thermal stability	–	DSF	10 µM	ΔTm	0.7 °C
Nc1cnc(N2CCc3cc(S(=O)(=O)Nc4c(F)cc(Cl)cc4F)cc(N4CCCC4=O)c32)nc1	CDK16	cell-free assay	–	competition with immobilised ligand	1 µM	remaining binding	98%
Cc1ccc(C(=O)Nc2ccc(CN3CCN(C)CC3)c(C(F)(F)F)c2)cc1C#Cc1cnc2cccnn12	CDK16	enzyme activity	inhibitor	–	23.5 nM	remaining activity	77%
CN([C@@H]1CCc2c(CC(=O)O)c3cc(S(C)(=O)=O)ccc3n2C1)S(=O)(=O)c1ccc(F)cc1	CDK16	cell-free assay	–	competition with immobilised ligand	1 µM	remaining binding	84%
CCN1CCC2(CC1)NC(=O)c1c(c3ccc(Cl)c(Cl)c3n1C)C2C#N (racemic)	CDK16	thermal stability	–	DSF	10 µM	ΔTm	0 °C
